Experimental data published in ChEMBL document CHEMBL2417545, “6-methoxy-7-benzofuranoxy and 6-methoxy-7-indolyloxy analogues of 2-[2-(2,6-Dimethoxyphenoxy)ethyl]aminomethyl-1,4-benzodioxane (WB4101):1 discovery of a potent and selective α1D-adrenoceptor antagonist” (J Med Chem, 2013).

Key:
[1] = biological target: T1, 5-hydroxytryptamine receptor 1A (Rattus norvegicus, UniProt P19327); experiment: Displacement of [3H]-8-OHDPAT from 5-HT1A receptor in rat hippocampal membranes after 30 mins; type: cell membranes, Hippocampus, Membrane
T1 sequence (P19327 whole entry): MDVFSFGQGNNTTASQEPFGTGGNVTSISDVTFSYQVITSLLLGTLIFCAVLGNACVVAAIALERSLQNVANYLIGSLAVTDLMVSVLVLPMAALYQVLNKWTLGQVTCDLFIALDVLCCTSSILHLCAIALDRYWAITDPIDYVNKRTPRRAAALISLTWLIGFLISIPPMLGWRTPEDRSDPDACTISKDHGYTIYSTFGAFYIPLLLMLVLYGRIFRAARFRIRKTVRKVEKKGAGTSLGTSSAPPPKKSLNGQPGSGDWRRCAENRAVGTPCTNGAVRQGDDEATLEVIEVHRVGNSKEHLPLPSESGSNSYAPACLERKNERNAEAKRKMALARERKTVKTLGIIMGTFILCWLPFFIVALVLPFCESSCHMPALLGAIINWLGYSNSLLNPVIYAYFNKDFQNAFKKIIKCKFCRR

[2] = biological target: T2, Alpha-1D adrenergic receptor (Homo sapiens, UniProt P25100); experiment: Displacement of [3H]prazosin from human alpha-1D adrenoreceptor expressed in CHO cells after 30 mins; type: cell-based
T2 sequence (P25100 whole entry): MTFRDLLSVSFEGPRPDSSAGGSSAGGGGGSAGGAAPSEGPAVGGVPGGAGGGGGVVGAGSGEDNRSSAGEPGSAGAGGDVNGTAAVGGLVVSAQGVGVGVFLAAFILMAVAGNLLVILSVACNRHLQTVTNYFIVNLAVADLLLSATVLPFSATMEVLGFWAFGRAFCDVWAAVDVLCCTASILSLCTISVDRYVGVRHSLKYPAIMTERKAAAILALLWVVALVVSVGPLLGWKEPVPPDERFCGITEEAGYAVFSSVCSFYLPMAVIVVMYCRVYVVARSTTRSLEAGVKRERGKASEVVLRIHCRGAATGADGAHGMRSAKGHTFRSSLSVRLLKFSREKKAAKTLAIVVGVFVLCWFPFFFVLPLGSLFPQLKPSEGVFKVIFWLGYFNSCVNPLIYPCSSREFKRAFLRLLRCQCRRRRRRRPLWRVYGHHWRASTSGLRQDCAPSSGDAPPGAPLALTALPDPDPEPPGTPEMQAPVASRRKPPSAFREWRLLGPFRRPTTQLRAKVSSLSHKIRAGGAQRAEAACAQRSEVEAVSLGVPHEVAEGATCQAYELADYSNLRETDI
Procedure, shortened: (§1)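 Membranes from CHO cells expressing each α₁-AR subtype, incubated 30 min at 25 °C in 50 mM Tris HCl pH 7.7 with 10 μM pargyline and 0.1% ascorbic acid, plus 0.5 nM [³H]prazosin and varying test compound concentrations. Nonspecific binding was defined with 1 μM prazosin.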

[3] = biological target: T3, Alpha-1B adrenergic receptor (Homo sapiens, UniProt P35368); experiment: Displacement of [3H]prazosin from human alpha-1B adrenoreceptor expressed in CHO cells after 30 mins; type: cell-based; procedure, shortened: as §1
T3 sequence (P35368 whole entry): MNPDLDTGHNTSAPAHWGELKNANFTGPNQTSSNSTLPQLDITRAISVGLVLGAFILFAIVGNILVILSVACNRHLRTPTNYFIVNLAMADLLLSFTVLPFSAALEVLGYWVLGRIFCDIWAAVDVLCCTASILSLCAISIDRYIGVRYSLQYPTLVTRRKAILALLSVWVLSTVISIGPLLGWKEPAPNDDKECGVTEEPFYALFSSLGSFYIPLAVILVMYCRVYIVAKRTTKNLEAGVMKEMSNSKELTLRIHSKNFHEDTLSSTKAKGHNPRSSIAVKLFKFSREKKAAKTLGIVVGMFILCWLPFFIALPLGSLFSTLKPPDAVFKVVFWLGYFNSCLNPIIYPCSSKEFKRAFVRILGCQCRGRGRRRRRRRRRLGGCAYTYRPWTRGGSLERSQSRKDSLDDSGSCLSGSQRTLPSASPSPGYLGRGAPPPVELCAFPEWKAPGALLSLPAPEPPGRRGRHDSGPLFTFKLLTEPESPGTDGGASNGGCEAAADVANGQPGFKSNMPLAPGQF

[4] = biological target: T4, Alpha-1A adrenergic receptor (Homo sapiens, UniProt P35348); experiment: Displacement of [3H]prazosin from human alpha-1A adrenoreceptor expressed in CHO cells after 30 mins; type: cell-based; procedure, shortened: as §1
T4 sequence (P35348 whole entry): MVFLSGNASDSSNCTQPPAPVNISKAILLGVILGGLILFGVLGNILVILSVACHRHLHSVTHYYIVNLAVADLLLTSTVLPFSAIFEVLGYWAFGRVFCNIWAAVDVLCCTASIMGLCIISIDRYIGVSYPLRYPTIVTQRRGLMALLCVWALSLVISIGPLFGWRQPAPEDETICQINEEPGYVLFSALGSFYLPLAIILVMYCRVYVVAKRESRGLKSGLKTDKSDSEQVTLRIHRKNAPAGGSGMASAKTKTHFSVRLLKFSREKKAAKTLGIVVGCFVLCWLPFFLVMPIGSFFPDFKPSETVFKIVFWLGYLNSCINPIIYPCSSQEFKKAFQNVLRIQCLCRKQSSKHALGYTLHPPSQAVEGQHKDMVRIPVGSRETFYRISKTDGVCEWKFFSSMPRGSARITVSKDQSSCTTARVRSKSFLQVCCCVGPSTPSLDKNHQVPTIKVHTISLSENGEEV

Compound	Ki [1] [nM]	Ki [2] [nM]	Ki [3] [nM]	Ki [4] [nM]
COc1ccc2c(c1OCCNC[C@@H]1COc3ccccc3O1)NCC2	219	83.2	372	31.6
COc1ccc2ccoc2c1OCCNC[C@@H]1COc2ccccc2O1	11	18.2	126	9.12
COc1ccc2cc[nH]c2c1OCCNC[C@@H]1COc2ccccc2O1	1700	1350	1910	437
COc1ccc2c(c1OCCNC[C@@H]1COc3ccccc3O1)OCC2	162	18.2	162	17
